# Screens (PubChem)
# This is a sample that favours compounds with a hit; in the whole collection about 2.8% have one here.
# PAFAH1B2 FP inh – PAFAH1B2 enzyme inhibitors, primary screen, biochemical, fluorescence polarization, human; 340,000 tested, 1.2% active; inhibition, % at 3.39 µM; recombinant PAFAH1B2, FP-rhodamine activity probe;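 active = inhibition above the mean of all tested compounds plus 3 SD, cut at about 24% in these data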;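 also: 0% = enzyme with DMSO and 100% = wells lacking PAFAH1B2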
# pPAFAH inh – pPAFAH enzyme inhibitors, primary screen, biochemical, fluorescence polarization, human | inhibition, % at 3.39 µM | 330,000 tested, 1.5% active | Platelet-activating factor acetylhydrolase (Homo sapiens), Q13093 | recombinant pPAFAH, FP-rhodamine probe fluorescence polarization;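 active = inhibition above the mean inhibition across the screen plus 3 SD, cut at about 25% in these data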;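 also: inhibitors block binding of the rhodamine activity-based probe so polarization drops; 0% = enzyme with DMSO and 100% = wells lacking pPAFAH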
# Target sequence (Q13093 whole entry, looked up): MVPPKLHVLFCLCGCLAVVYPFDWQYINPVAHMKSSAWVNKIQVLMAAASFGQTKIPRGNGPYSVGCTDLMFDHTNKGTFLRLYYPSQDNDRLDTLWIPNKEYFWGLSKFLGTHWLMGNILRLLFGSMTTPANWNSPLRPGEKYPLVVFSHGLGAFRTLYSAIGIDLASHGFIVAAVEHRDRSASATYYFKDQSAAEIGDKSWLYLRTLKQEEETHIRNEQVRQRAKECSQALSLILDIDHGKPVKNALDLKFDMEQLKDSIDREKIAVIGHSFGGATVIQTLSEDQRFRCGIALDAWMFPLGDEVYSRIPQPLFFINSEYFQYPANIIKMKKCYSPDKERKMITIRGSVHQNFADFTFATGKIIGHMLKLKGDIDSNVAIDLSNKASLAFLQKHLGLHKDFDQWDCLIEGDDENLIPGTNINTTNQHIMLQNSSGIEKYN
# ABHD4 inh – ABHD4 inhibitors, primary screen, biochemical, fluorescence polarization, mouse. inhibition, % at 8.92 µM. purified mABHD4, FP-Rh probe fluorescence polarization. 370,000 tested, 0.54% active;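 active = inhibition exceeding the mean over every tested compound plus 3 SD, cut at about 30% in these data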;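 also: 0% = plate median of compound wells and 100% = S159A mutant with DMSO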
#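 Assay system: mABHD4 protein; medium: HEPES pH 7.0, NaCl, Pluronic buffer; dosing: 8.92 µM, single dose; schedule: 45 min + 60 min at 25 °C; signal: FP readout, ex 525 nm / em 598 nm; read-out: normalized percent inhibition of probe labeling; repeats: single replicate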
# HTRA1 inhibitor – HTRA1 serine protease inhibitors, primary screen, biochemical, fluorescence polarization, HTS | inhibition, % at 5.96 µM | recombinant HTRA1, FP-rhodamine activity-based probe | AID 504803, 2011 | 340,000 tested, 0.5% active | Q92743; in the data active = inhibition above about 36%;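 also: 0% = enzyme with DMSO and 100% = wells lacking enzyme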
# PAFAH2 inh – PAFAH2 enzyme inhibitors, primary screen, biochemical, fluorescence polarization, human; Platelet-activating factor acetylhydrolase 2, cytoplasmic (Homo sapiens), Q99487; recombinant PAFAH2, FP-rhodamine activity probe; 340,000 tested, 0.99% active; inhibition, % at 3.39 µM; AID 492956, 2010;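 active = inhibition above the mean over all tested compounds plus 3 SD, cut at about 30% in these data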;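 also: inhibitors block probe labeling of enzyme so polarization drops; 0% = enzyme with DMSO and 100% = wells lacking PAFAH2 protein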
# PAFAH1B3 inh – PAFAH1B3 enzyme inhibitors, primary screen, biochemical, fluorescence polarization, human; Platelet-activating factor acetylhydrolase IB subunit alpha1 (Homo sapiens), Q15102; recombinant PAFAH1B3, FP-rhodamine probe; inhibition, % at 3.39 µM; 340,000 tested, 0.28% active;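 active = inhibition above the screen-wide average of all tested compounds plus 3 SD, cut at about 25% in these data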;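 also: 0% = enzyme with DMSO only and 100% = wells lacking PAFAH1B3 protein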
# * = called active by the depositor; · = no result given; ! = repeats disagree.
SMILES,PAFAH1B2 FP inh,pPAFAH inh,ABHD4 inh,HTRA1 inhibitor,PAFAH2 inh,PAFAH1B3 inh
CCc1n[nH]c(=S)n1/N=C/c1ccc2c(c1)OCO2,2,9,-5,1,3,-4
Cc1ccc(C(=O)OCC(=O)NNC(=O)c2ccccc2)c(O)c1,8,7,-3,1,0,12
Cc1ccc(NC2=C(N3CCOCC3)C(=O)c3ccccc3C2=O)cc1,8,4,6,4,33*,33*
CCOc1ccc(NS(=O)(=O)c2ccc(C(=O)NCCN3CCOCC3)cc2)cc1,-2,32*,4,2,-1,4
Cc1ccc(S(=O)(=O)NNC(=O)CCC(=O)Nc2ccc(C)cc2C)cc1,0,3,3,3,-9,1
COc1cc(NC(=O)Cc2ccccc2)c(C(=O)O)cc1OC,9,2,6,7,3,0
CCc1ccc(C(=O)/C=C/c2ccc([N+](=O)[O-])o2)cc1,1,27*,18,6,1,0
COC(=O)C[C@@H]1CC[C@H]2[C@H](COc3ccc(NC(=O)Nc4ccc(C#N)cc4)cc3C(=O)N2C)O1,·,·,1,·,·,·
CCOc1ccc(/C=N/O)cc1,4,5,-10,2,-1,-2
N#Cc1c(-c2ccccc2)nc(N2CCOCC2)[nH]c1=O,3,0,6,-1,-6,-9
NC(=S)N/N=C/c1ccc(-c2ccc(SC(F)F)cc2)o1,1,27*,13,-4,-6,-2
O=C(COC(=O)c1c[nH]c2ccccc12)Nc1cccc(F)c1,-1,25*,-15,-22,81*,9
CC(C)NC(=S)N/N=C1\CCCCC1C1CCCCC1 (configuration not stated),29*,8,7,-1,5,7
CC(C)(C)NC(=S)N/N=C/c1cc(Br)c(O)c(Br)c1,17,34*,18,14,6,8
Cn1cccc1C(=O)OCC(=O)Nc1ccc2c(c1)CCC2,-1,28*,-11,-2,62*,1
Cc1ccc(S(=O)(=O)Nc2ccc(Nc3ccccc3)cc2)cc1,12,29*,3,18,3,13
Cc1cccc(Nc2nnc(SC/C(O)=C(\C#N)c3nc4ccccc4[nH]3)s2)c1C,21,28*,-2,16,11,9
O=C(COC(=O)CC12CC3CC(CC(C3)C1)C2)Nc1ncc(Cl)cc1Cl,13,27*,-3,-15,20,-4
Cc1ccc(NS(=O)(=O)c2cc(C(=O)O)ccc2Cl)cc1,20,0,2,0,0,0
Cc1cc(C(=O)OCC(=O)Nc2ccc(F)cc2[N+](=O)[O-])c2ccccc2n1,1,5,7,3,-1,10
Cc1ccc(C2(c3noc(CN4CCC(C(=O)N5CCOCC5)CC4)n3)CCCC2)cc1,27*,8,0,-1,-2,3
OC(c1ccccc1)(c1ccccc1)C1CCN(CCCNc2ccc(C(F)(F)F)cc2)CC1,·,·,21,·,·,·
O=C(COC(=O)c1ccc2c(c1)C(=O)N(CCc1ccccc1)C2=O)Nc1ccc(OC(F)F)cc1,5,25*,1,1,-4,7
Cc1ccccc1CN1CCCCC(NC(=O)c2ccc3ccccc3c2)C1=O (configuration not stated),·,·,-8,·,·,·
CCOC(=O)c1c(C)[nH]c(C(=O)OCc2ccccc2F)c1C,4,29*,-10,-10,5,5
SMILES,PAFAH1B2 FP inh,pPAFAH inh,ABHD4 inh,HTRA1 inhibitor,PAFAH2 inh,PAFAH1B3 inh
CCOC(=O)[C@]12CCCCC/C=C\1N(CCc1ccc(Cl)cc1)C(=O)[C@H]2CC(=O)NCCC(C)C,·,·,0,·,·,·
CC(C)c1ccc(OCC(=O)NC(C)c2ccccc2)cc1 (configuration not stated),29*,11,-7,-5,-2,4
COc1cccc2c1C1(O)C2CCCCCCCCCC12OCCCO2 (configuration not stated),25*,·,0,-11,11,0
Nc1ccc(C(=O)N/N=C/c2cn(Cc3ccccc3F)c3ccccc23)cc1,9,·,13,-2,-1,8
COc1cc(-c2cc(-c3ccc(O)cc3)nc(N)c2C#N)ccc1O,4,16,-6,1,-3,-1
CC(=O)c1cccc(NC(=O)NCCc2ccc(Cl)cc2)c1,27*,-2,-4,-9,2,-4
O=C(COC(=O)c1cccc(F)c1)Nc1cccc(S(=O)(=O)N2CCCCC2)c1,·,·,-13,-22,·,·
COc1ccc(NC(=O)Nc2ccccc2C(=O)N2CCCC2)cc1OC,·,·,4,·,·,·
COc1cccc(/C=N/NC(=O)C(=O)Nc2ccccc2OC(F)(F)C(F)F)c1O,5,12,10,17,35*,27*
COc1cc(F)c(S(=O)(=O)N2CCCN(S(=O)(=O)c3cccc(N)c3)CC2)c(F)c1,·,·,-2,·,·,·
CS(=O)(=O)c1nc(S(=O)(=O)c2ccc(Cl)cc2)c(N2CCN(CCO)CC2)s1,2,5,-3,-1,3,8
Cc1ccccc1NC(=S)NCc1ccc2c(c1)cc(C)n2C,2,6,16,0,8,-2
Cc1ccc2nc(-c3ccc(NS(=O)(=O)c4c(C)n(C)c(=O)n(C)c4=O)cc3)sc2c1,-2,4,-12,-26,1,3
O=S(=O)(Nc1ccc(Br)cc1)c1cccc(NS(=O)(=O)c2cccs2)c1,75*,·,-17,-6,43*,-1
CCOc1ccc(-n2cc(-c3ccccc3)c3c(SC(C)C(=O)OC)ncnc32)cc1 (configuration not stated),-1,30*,-13,-18,-3,-1
C=CCN1C=C2C(=O)C(C)(OC(=O)c3cccs3)C(=O)C=C2C=C1CCCC(=O)OC (configuration not stated),3,1,12,6,1,1
Cc1cc(C)cc(N(CC(=O)NC2CCC(C)CC2)S(=O)(=O)c2ccc(C)c(C)c2)c1 (configuration not stated),·,·,7,·,·,·
CC1(OC(=O)c2cccs2)C(=O)C=C2C=C(c3ccsc3)OC=C2C1=O (configuration not stated),·,56*,·,·,·,·
CCc1ccc(/C=C2\SC(=S)N(CCCC(=O)Nc3ccccc3C(=O)O)C2=O)cc1,55*,-4,-2,0,31*,-2
